Source: ChEMBL document CHEMBL4622832, “Synthesis, biological evaluation and molecular modeling study of 2-amino-3,5-disubstituted-pyrazines as Aurora kinases inhibitors” (Bioorg Med Chem, 2020)
Activity calls are given as the source filed them. No cut-off for these calls is given here.

Legend:
U-87 MG = assay: Antiproliferative activity against human U87 cells assessed as cell growth inhibition after 72 hrs by MTT assay; type: functional, cell-based, U-87MG ATCC
Outline: (§1)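 Cells seeded at 5 × 10^3 cells/well in medium with 10% FBS for 24 h at 37 °C, 5% CO2. Compounds diluted in culture medium to various concentrations, 72 h exposure. MTT (5 mg/mL stock in serum-free medium) for 4 h, formazan dissolved in DMSO, absorbance at 490 nm. IC50 from log plot of percent of control versus concentration; triplicate.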

HepG2 = assay: Antiproliferative activity against human HepG2 cells assessed as cell growth inhibition after 72 hrs by MTT assay; type: functional, cell-based; conditions: HepG2, 72 h; outline: as §1
Aurora kinase A = molecular target: T1, Aurora kinase A (Homo sapiens, UniProt O14965); assay: Inhibition of Aurora kinase A (unknown origin) incubated for 30 mins by Kinase Glo luminescent assay
T1 sequence (O14965 whole entry): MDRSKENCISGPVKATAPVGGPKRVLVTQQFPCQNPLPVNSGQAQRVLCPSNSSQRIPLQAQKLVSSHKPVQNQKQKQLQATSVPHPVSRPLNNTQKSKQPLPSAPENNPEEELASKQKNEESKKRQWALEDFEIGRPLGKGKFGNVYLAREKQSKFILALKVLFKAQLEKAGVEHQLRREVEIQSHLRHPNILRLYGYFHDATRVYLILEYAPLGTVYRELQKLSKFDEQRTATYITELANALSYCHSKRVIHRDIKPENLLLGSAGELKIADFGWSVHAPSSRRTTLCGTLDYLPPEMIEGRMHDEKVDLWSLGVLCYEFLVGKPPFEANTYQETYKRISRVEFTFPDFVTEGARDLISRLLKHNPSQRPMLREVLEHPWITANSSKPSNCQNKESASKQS

LoVo = assay: Antiproliferative activity against human LoVo cells assessed as cell growth inhibition after 72 hrs by MTT assay; type: functional, cell-based; outline: as §1
HeLa [1] = assay: Antiproliferative activity against human HeLa cells assessed as cell growth inhibition after 72 hrs by MTT assay; type: functional, cell-based; outline: as §1
Aurora kinase B [2] = molecular target: T2, Aurora kinase B (Homo sapiens, UniProt Q96GD4); assay: Inhibition of Aurora kinase B (unknown origin) incubated for 30 mins by Kinase Glo luminescent assay
T2 sequence (Q96GD4 whole entry): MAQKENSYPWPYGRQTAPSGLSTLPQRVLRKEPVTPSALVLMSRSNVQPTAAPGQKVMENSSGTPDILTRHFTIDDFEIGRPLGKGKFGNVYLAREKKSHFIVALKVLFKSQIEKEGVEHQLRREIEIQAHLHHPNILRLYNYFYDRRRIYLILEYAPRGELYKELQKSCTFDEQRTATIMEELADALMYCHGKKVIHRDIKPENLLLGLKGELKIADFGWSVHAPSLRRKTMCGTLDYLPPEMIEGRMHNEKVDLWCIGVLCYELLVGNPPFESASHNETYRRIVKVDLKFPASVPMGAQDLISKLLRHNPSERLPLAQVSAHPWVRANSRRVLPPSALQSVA

HeLa [3] = assay: Induction of cell cycle arrest in human HeLa cells assessed as accumulation in G2/M phase at 1 uM after 24 hrs by propidium iodide staining-based flow cytometric analysis (reference value: 10.5%); type: functional
[4] = molecular target: T3, Aurora kinase A (Homo sapiens) (UniProt O14965); assay: Inhibition of Aurora kinase A in human HeLa cells assessed as reduction in phosphorylation at Thr288 residue incubated for 24 hrs by western blot analysis; type: cell-based
T3 sequence (whole entry): T1 sequence (O14965 whole entry)
Outline: (§2)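 HeLa cells treated 24 h at 0, 1, 5 or 10 µM. Lysates quantified by BCA; 20–30 µg protein run on 12% SDS-PAGE, transferred to PVDF. Blocked 2 h in 5% milk/TBST. Primary antibodies (1:500–1:1000) overnight at 4 °C against p-Aurora A Thr288, p-Aurora B Thr232, total Aurora A/B, cyclin B1 and cdc2. Secondary at 1:5000–1:10,000; β-actin loading control.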

HeLa [5] = assay: Induction of cell cycle arrest in human HeLa cells assessed as accumulation in G2/M phase at 5 uM after 24 hrs by propidium iodide staining-based flow cytometric analysis (reference value: 10.5%); type: functional
HeLa [6] = assay: Induction of cell cycle arrest in human HeLa cells assessed as accumulation in G2/M phase at 10 uM after 24 hrs by propidium iodide staining-based flow cytometric analysis (reference value: 10.5%); type: functional
HeLa [7] = assay: Induction of cell cycle arrest in human HeLa cells assessed as decrease in cdc2 expression level at 1 to 10 uM incubated for 24 hrs by Western blot analysis; type: functional, cell-based; outline: as §2
HeLa [8] = assay: Induction of cell cycle arrest in human HeLa cells assessed as accumulation in G2/M phase after 24 hrs by propidium iodide staining-based flow cytometric analysis; type: functional
HeLa [9] = assay: Induction of cell cycle arrest in human HeLa cells assessed as decrease in cyclin B1 expression level at 1 to 10 uM incubated for 24 hrs by Western blot analysis; type: functional, cell-based; outline: as §2
Aurora kinase B [10] = molecular target: T2, Aurora kinase B; assay: Inhibition of Aurora kinase B in human HeLa cells assessed as reduction in phosphorylation at Thr232 residue incubated for 24 hrs by western blot analysis; type: cell-based; outline: as §2
Aurora kinase B [11] = molecular target: T2, Aurora kinase B; assay: Inhibition of Aurora B in human B-NHL cells assessed as inhibition of histone H3 phosphorylation on Ser10 by immunoblotting analysis; type: cell-based

| SMILES | IC50 (U-87 MG) | IC50 (HepG2) | IC50 (Aurora kinase A) | IC50 (LoVo) | IC50 (HeLa [1]) | IC50 (Aurora kinase B [2]) | also measured |
| --- | --- | --- | --- | --- | --- | --- | --- |
| Cn1cc(-c2cnc(N)c(Oc3ccc(C(=O)Nc4ccc(Cl)cc4)cc3)n2)cn1 | 35.8 µM | 11.9 µM | 0.19 µM | 3.08 µM | 3.44 µM | 0.175 µM | – |
| Cc1noc(C)c1-c1cnc(N)c(Oc2ccc(C(=O)Nc3ncccc3Cl)cc2)n1 | 45.6 µM | 27.2 µM | – | 14.8 µM | 31.9 µM | – | – |
| Cc1noc(C)c1-c1cnc(N)c(NCc2ccc(C(=O)Nc3ccc(Cl)cc3)cc2)n1 | > 100 µM | > 100 µM | – | > 100 µM | > 100 µM | – | – |
| Cc1noc(C)c1-c1cnc(N)c(Oc2ccc(C(=O)NC3CC3)cc2)n1 | 43.3 µM | 43.2 µM | – | > 100 µM | 17.8 µM | – | – |
| Cc1noc(C)c1-c1cnc(N)c(Sc2ccc(C(=O)Nc3ccc(Cl)cc3)cc2)n1 | > 100 µM | 45.2 µM | – | 49.2 µM | 38.4 µM | – | – |
| Cn1cc(-c2cnc(N)c(NCc3ccc(C(=O)Nc4ccc(Cl)cc4)cc3)n2)cn1 | > 100 µM | 20.1 µM | – | 43.6 µM | 42.1 µM | – | – |
| Cn1cc(-c2cnc(N)c(Oc3ccc(C(=O)Nc4ccccc4Cl)cc3)n2)cn1 | 44.8 µM | 66.9 µM | – | 41.4 µM | 73 µM | – | – |
| Cn1cc(-c2cnc(N)c(Oc3ccc(C(=O)Nc4cccc(Cl)c4)cc3)n2)cn1 | 21.7 µM | 21.2 µM | 0.658 µM | 24.5 µM | 4.46 µM | 0.272 µM | – |
| Cn1cc(-c2cnc(N)c(Sc3ccc(C(=O)Nc4ccc(Cl)cc4)cc3)n2)cn1 | > 100 µM | > 100 µM | – | > 100 µM | 42.7 µM | – | – |
| Cn1cc(-c2cnc(N)c(Oc3ccc(C(=O)Nc4ncccc4Cl)cc3)n2)cn1 | 37.6 µM | 21.7 µM | – | 16.5 µM | 36.1 µM | – | – |
| Cc1noc(C)c1-c1cnc(N)c(Oc2ccc(C(=O)Nc3cccc(Cl)c3)cc2)n1 | 11.5 µM | 7.3 µM | 0.09 µM | 1.64 µM | 1.34 µM | 0.152 µM | Activity (HeLa [3]): 21%; inhibition [4]: Dose-dependent effect; Activity (HeLa [5]): 30.1%; Activity (HeLa [6]): 34.9%; Activity (HeLa [7]): Active; Activity (HeLa [8]): Dose-dependent effect; Activity (HeLa [9]): Active; inhibition (Aurora kinase B [10]): Dose-dependent effect |
| Cc1noc(C)c1-c1cnc(N)c(Oc2ccc(C(=O)Nc3ccccc3Cl)cc2)n1 | 60.5 µM | > 100 µM | – | > 100 µM | 81.3 µM | – | – |
| Cc1noc(C)c1-c1cnc(N)c(Oc2ccc(C(=O)NC3CCCCC3)cc2)n1 | 40.4 µM | 5.42 µM | 0.23 µM | 21.6 µM | 26.1 µM | 0.32 µM | – |
| Cc1noc(C)c1-c1cnc(N)c(Oc2ccc(C(=O)Nc3ccc(Cl)cc3)cc2)n1 | 15.5 µM | 14.4 µM | 0.458 µM | 1.92 µM | 2.23 µM | 0.26 µM | – |
| Cc1noc(C)c1-c1cnc(N)c(Oc2ccc(C(=O)Nc3cccc(Cl)n3)cc2)n1 | 64.1 µM | 35.7 µM | – | 39.3 µM | 25.5 µM | – | – |
| Cn1cc(-c2cnc(N)c(Oc3ccc(C(=O)Nc4cc(Cl)ccn4)cc3)n2)cn1 | 47.9 µM | > 100 µM | – | 26.6 µM | 40.8 µM | – | – |
| Cc1noc(C)c1-c1cnc(N)c(Oc2ccc(C(=O)Nc3ccccc3)cc2)n1 | 26.6 µM | 11.8 µM | 0.22 µM | 5.74 µM | 10.5 µM | 0.538 µM | – |
| Cc1noc(C)c1-c1cnc(N)c(Oc2ccc(C(=O)N3CCN(C)CC3)cc2)n1 | 21.5 µM | 17.6 µM | 0.143 µM | 7.69 µM | 8.03 µM | 0.189 µM | – |
| Cc1noc(C)c1-c1cnc(N)c(Oc2ccc(C(=O)NC3CCCC3)cc2)n1 | 57.6 µM | 12.8 µM | – | 25.2 µM | 9.97 µM | – | – |
| Cn1cc(-c2cnc(N)c(Oc3ccc(C(=O)Nc4ccccc4)cc3)n2)cn1 | 17.7 µM | 11.6 µM | 0.22 µM | 9.21 µM | 12.3 µM | 0.164 µM | – |
| Cn1cc(-c2cnc(N)c(Oc3ccc(C(=O)Nc4cccc(Cl)n4)cc3)n2)cn1 | 54.8 µM | 44.2 µM | – | 48.6 µM | 38.2 µM | – | – |
| O=C(Nc1c[nH]nc1-c1nc2ccc(CN3CCOCC3)cc2[nH]1)NC1CC1 [AT-9283] | – | – | – | – | – | – | IC50 (Aurora kinase B [11]): 0.03 µM |
| CCCNC(=O)c1ccc(Oc2nc(-c3c(C)noc3C)cnc2N)cc1 | 47.8 µM | 6.88 µM | – | 17.5 µM | 32.1 µM | – | – |
| Cc1cc(Nc2cc(N3CCN(C)CC3)nc(Sc3ccc(NC(=O)C4CC4)cc3)n2)n[nH]1 [TOZASERTIB] | 14.5 µM | 12.8 µM | – | 13.6 µM | 9.5 µM | – | Activity (HeLa [6]): 36% |
| Cn1cc(-c2cnc(N)c(Oc3ccc(C(=O)Nc4ccc(Cl)cn4)cc3)n2)cn1 | 22.2 µM | 24.2 µM | – | 6.16 µM | 21.5 µM | – | – |
| Cc1noc(C)c1-c1cnc(N)c(Oc2ccc(C(=O)Nc3cc(Cl)ccn3)cc2)n1 | 70.8 µM | > 100 µM | – | > 100 µM | 37.9 µM | – | – |
| Cc1noc(C)c1-c1cnc(N)c(Oc2ccc(C(=O)Nc3ccc(Cl)cn3)cc2)n1 | 45.6 µM | 35.6 µM | – | 9.18 µM | 19.2 µM | – | – |
| Cc1noc(C)c1-c1cnc(N)c(Oc2ccc(C(=O)N3CCOCC3)cc2)n1 | 27.2 µM | 15.4 µM | 0.172 µM | 10.2 µM | 14.1 µM | 0.36 µM | – |
